Laboratory results taken from ChEMBL document CHEMBL2331200, “Synthesis and bioevaluation of [(18)F]4-fluoro-m-hydroxyphenethylguanidine ([(18)F]4F-MHPG): a novel radiotracer for quantitative PET studies of cardiac sympathetic innervation” (Bioorg Med Chem Lett, 2013).

Columns and labels:
[1] = Biodistribution in iv dosed rhesus monkey liver; type: ADME, organism-based, Macaca mulatta; details: in vivo
How it was run: (§1)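 Dynamic PET imaging of a single nonhuman primate after injection of the 18F tracer. Regional heart, liver and lung activity was read from the images. Heart-to-blood activity ratios were taken at 80–90 min post-injection.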

Heart = test: Drug uptake in rat heart assessed as neuronal uptake rate per gram of wet weight after 10 mins constant infusion measured up to 140 mins; type: ADME, tissue-based; details: ex_vivo
How it was run: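 Isolated working rat heart with uptake-2 blocked by 54 μM corticosterone in the perfusion buffer. Radiotracer was infused for 10 min at constant perfusate concentration to give the neuronal uptake rate Kup (ml/min/g wet).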

[2] = Biodistribution in iv dosed rhesus monkey left ventricle; type: ADME, organism-based, Macaca mulatta, Heart left ventricle; details: in vivo; how it was run: as §1
[3] = Biodistribution in iv dosed rhesus monkey lungs; type: ADME, organism-based, Macaca mulatta, Lung; details: in vivo; how it was run: as §1
[4] = Biodistribution in iv dosed rhesus monkey heart; type: ADME, organism-based, Macaca mulatta; details: in vivo; how it was run: as §1

Compound | Drug uptake [1] | Drug uptake (Heart) [mL/min/g] | Drug uptake [2] | Drug uptake [3] | Drug uptake [4]
C[C@H](N[11CH3])[C@H](O)c1cccc(O)c1 | Active | – | – | – | –
N=C(N)NCc1ccc([18F])cc1 | – | 1.2 | – | – | –
N=C(N)NCCc1ccc([18F])c(O)c1 | Active | – | Active | Not Active | Active
N=C(N)NCc1cccc([123I])c1 [IOBENGUANE I 123] | Active | – | – | – | –
